From ChEMBL document CHEMBL4138186, “Synthesis and bio-evaluation of indole-chalcone based benzopyrans as promising antiligase and antiproliferative agents” (Eur J Med Chem, 2018)
pIC50: −log10 of the molar value. Activity calls are given as the source filed them. The calls are words filed in the database; no cut-off is given here.

Legend:
[1] = test system: HeLa; experiment: Antiproliferative activity against human HeLa cells at 10 uM after 48 hrs by MTT assay; format: functional, cell-based
Method in brief: (§1)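 Cells seeded and allowed to adhere overnight, then given compound from 10 mM DMSO stock; DMSO alone as vehicle control. Grown 48 h, MTT (5 mg/ml) added for 3 h, formazan dissolved in DMSO, absorbance read at 590 nm. % inhibition = (A control − A treated)/A control × 100; three independent biological replicates. Single-point screen at 10 μM; IC50 from three independent experiments.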

[2] = target: DNA ligase 1 (Homo sapiens) (UniProt P18858); experiment: Inhibition of human Lig1 at 10 uM using double strand nicked DNA as substrate after 30 mins in presence of ATP by acrylamide-based fluorescence-assay
Sequence of DNA ligase 1 (Homo sapiens) (P18858 whole entry): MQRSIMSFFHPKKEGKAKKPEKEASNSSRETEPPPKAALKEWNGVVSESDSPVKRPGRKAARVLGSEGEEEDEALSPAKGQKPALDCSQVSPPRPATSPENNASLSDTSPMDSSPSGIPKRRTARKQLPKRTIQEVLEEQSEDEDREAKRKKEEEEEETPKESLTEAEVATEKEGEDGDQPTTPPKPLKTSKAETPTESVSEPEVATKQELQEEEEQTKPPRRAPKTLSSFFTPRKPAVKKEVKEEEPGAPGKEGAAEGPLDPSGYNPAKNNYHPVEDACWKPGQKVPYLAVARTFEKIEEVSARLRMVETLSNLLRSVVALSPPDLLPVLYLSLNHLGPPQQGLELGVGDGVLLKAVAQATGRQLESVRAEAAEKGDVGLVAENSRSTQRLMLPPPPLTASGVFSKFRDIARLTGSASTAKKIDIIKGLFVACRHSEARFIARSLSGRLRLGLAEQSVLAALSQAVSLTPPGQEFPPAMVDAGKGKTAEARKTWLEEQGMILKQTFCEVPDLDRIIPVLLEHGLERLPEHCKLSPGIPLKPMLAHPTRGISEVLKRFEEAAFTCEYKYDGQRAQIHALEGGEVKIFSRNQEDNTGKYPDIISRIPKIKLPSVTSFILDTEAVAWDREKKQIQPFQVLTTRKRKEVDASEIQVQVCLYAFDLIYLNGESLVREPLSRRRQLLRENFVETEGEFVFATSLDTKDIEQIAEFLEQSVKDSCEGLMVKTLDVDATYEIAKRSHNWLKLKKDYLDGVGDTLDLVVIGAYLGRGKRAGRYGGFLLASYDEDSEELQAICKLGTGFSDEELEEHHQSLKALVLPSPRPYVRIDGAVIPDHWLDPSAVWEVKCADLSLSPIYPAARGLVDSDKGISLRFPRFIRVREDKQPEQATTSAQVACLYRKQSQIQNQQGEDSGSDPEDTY
Method in brief: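 Cy3-labelled nicked duplex (52-mer annealed to 25- and 27-mers; 1 pmol) with purified hLigI (0.2 pmol) in 50 mM Tris-Cl pH 7.5, 10 mM MgCl2, 0.25 mg/mL BSA, 100 mM NaCl, 500 µM ATP. Compound at 10 μM; 30 min at 37 °C. Stopped with formamide/EDTA; ligated and unligated strands separated on 7 M urea/12% denaturing gel. Triplicate.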

[3] = test system: MDA-MB-231; experiment: Antiproliferative activity against human MDA-MB-231 cells at 10 uM after 48 hrs by MTT assay; format: functional, cell-based; method in brief: as §1
[4] = test system: DLD-1; experiment: Antiproliferative activity against human DLD1 cells at 10 uM after 48 hrs by MTT assay; format: functional, cell-based; method in brief: as §1
[5] = test system: 4T1 (Mus musculus); experiment: Antiproliferative activity against mouse 4T1 cells at 10 uM after 48 hrs by MTT assay
[6] = test system: HepG2; experiment: Antiproliferative activity against human HepG2 cells at 10 uM after 48 hrs by MTT assay; format: functional, cell-based; method in brief: as §1
[7] = test system: DNA; experiment: Binding affinity to Escherichia coli pUC18 DNA assessed as protection against DNase1-mediated cleavage at 500 uM preincubated for 30 mins followed by DNase1 addition measured after 5 mins by 1% agarose gel based UV-transilluminator analysis; format: nucleic-acid assay
Method in brief: (§2)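 Linearized pUC18 plasmid DNA (100 ng) incubated with compound (250, 500, 700 μM) or controls (doxorubicin 100 μM; DAPI, methyl green, ampicillin 500 μM) for 30 min at 37 °C in ligation-like buffer. DNase I 0.0025 U added for 5 min at 37 °C, stopped with urea/EDTA buffer, resolved on 1% agarose and imaged under UV.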

[8] = target: DNA ligase 1 (Homo sapiens) (UniProt P18858); experiment: Competitive inhibition of human Lig1 using non-ligatable double stranded nicked DNA as substrate after 2 hrs in presence of ATP by EMSA
Method in brief: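 Purified hLigI (10 pmol) with compound (31.25–500 μM) and 2 pmol 5'-FAM-labelled non-ligatable nicked duplex (dideoxy 3' end). Buffer: 50 mM Tris-Cl pH 7.5, 10 mM MgCl2, 0.25 mg/ml BSA, 100 mM NaCl, plus ATP. Incubated 2 h on ice, then 6.5% native PAGE. Three independent experiments.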

[9] = target: LIG4/XRCC4 (Homo sapiens) (UniProt P49917+Q13426); experiment: Inhibition of human DNA Lig4/[…] at 10 uM using double strand nicked DNA as substrate after 30 mins in presence of ATP by acrylamide-based fluorescence-assay; format: protein-complex assay
[10] = Antiproliferative activity against mouse 4T1 cells after 48 hrs by MTT assay
[11] = test system: DLD-1; experiment: Anti-migratory activity in human DLD1 cells at 2.5 to 5 uM after 12 to 48 hrs by wound healing assay; format: functional, cell-based
Method in brief: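 DLD-1 monolayer at 70-80% confluence scratched with a pipette tip, then exposed to 2.5 and 5 μM for 12, 24 and 48 h (methods state 12, 24, 36 h). Wound imaged by phase-contrast microscopy; % open area quantified at each time point. Mean of three independent experiments.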

[12] = target: T1, DNA ligase (Enterobacteria phage T4) (UniProt P00970); experiment: Inhibition of T4 DNA ligase at 10 uM using double strand nicked DNA as substrate at 3.125 to 50 uM after 30 mins in presence of ATP by acrylamide-based fluorescence-assay; settings: Tequatrovirus T4
T1 sequence (whole entry): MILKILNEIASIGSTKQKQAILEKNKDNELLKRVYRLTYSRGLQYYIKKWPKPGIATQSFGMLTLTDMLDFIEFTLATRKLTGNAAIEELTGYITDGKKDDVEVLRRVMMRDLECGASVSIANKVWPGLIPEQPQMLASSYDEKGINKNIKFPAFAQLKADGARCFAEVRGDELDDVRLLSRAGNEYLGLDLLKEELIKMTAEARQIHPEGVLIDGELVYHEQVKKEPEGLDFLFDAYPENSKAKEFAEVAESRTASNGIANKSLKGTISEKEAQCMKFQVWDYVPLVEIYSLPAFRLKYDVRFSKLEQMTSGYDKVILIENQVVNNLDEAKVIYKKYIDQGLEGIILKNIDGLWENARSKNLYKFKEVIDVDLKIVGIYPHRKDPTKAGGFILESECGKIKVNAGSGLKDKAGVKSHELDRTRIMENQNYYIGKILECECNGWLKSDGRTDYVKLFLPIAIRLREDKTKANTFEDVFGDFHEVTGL

[13] = test system: DLD-1; experiment: Induction of apoptosis in 3D-spheroids of human DLD1 cells assessed as increase in cell death after 72 hrs by FDA/propidium iodide dye based phase contrast microscopy; format: functional
Method in brief: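 DLD-1 spheroids formed by hanging drop (5×10^3 cells/10 μL RPMI, 3 days, 37 °C, 5% CO2), moved to 0.7% agarose-coated wells and grown 7 days. Treated 72 h at 25, 12.5 and 6.25. Stained with FDA 2 μg/ml and PI 20 μg/ml for 20 min in the dark; imaged by fluorescence microscopy.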

[14] = test system: HEK293; experiment: Cytotoxicity against HEK293 cells after 48 hrs by MTT assay; format: cell-based; settings: Homo sapiens, HEK293, 48 h
[15] = target: T2, DNA ligase 3 (Homo sapiens) (UniProt P49916); experiment: Inhibition of human Lig3beta at 10 uM using double strand nicked DNA as substrate at 3.125 to 50 uM after 30 mins in presence of ATP by acrylamide-based fluorescence-assay
T2 sequence (whole entry): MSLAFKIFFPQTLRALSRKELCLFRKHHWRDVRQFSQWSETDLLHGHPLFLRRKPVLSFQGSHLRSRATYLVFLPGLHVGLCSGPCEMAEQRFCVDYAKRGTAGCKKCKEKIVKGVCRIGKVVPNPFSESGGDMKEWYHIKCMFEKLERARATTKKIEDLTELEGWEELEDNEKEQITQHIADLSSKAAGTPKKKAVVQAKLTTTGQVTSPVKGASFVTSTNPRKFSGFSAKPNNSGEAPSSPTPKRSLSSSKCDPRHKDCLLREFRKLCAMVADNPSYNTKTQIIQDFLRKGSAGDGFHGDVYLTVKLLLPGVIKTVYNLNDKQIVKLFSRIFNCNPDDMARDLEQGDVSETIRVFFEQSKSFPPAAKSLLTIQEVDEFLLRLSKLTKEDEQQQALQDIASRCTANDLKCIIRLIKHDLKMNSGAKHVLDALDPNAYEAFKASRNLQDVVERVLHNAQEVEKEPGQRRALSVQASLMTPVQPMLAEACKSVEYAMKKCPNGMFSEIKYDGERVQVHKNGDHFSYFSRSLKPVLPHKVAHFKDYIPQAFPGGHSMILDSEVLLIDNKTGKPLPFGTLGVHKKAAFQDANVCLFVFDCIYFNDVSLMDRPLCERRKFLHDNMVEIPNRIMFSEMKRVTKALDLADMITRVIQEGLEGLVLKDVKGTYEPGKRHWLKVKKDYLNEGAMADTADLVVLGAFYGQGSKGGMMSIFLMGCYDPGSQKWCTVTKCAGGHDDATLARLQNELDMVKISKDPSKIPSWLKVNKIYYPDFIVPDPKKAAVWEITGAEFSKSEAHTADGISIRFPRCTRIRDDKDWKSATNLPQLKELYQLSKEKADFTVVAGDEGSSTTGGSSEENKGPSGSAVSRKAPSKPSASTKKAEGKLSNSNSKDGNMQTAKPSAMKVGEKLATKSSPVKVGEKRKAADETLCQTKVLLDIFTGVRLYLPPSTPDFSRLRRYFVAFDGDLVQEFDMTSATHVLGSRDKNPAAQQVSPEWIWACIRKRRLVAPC

[16] = test system: DLD-1; experiment: Induction of apoptosis in human DLD1 cells assessed as early apoptotic cells at 5 uM after 48 hrs by Annexin V-FITC/propidium iodide staining-based flow cytometric method relative to control; format: functional
Method in brief: (§3)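 DLD-1 cells exposed to 2.5, 5 and 10 μM for 48 h, harvested, washed in cold PBS and stained with Annexin V-FITC and PI in binding buffer at room temperature in the dark. Analysed by flow cytometry; early and late apoptotic fractions averaged from three independent experiments.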

[17] = test system: DLD-1; experiment: Antiproliferative activity against human DLD1 cells after 48 hrs by MTT assay; format: functional, cell-based; settings: DLD-1, 48 h; method in brief: as §1
[18] = test system: DLD-1; experiment: Inhibition of colony formation of human DLD1 cells by crystal violet staining based assay; format: functional, cell-based
Method in brief: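 400 DLD-1 cells per well grown overnight in RPMI/10% FBS, then exposed to 1.25, 2.5 and 5 μM for 24 or 48 h. Medium replaced and colonies grown a further 10 days, medium changed every third day. Fixed and stained with 0.5% crystal violet/6% glutaraldehyde for 30 min at room temperature, then imaged.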

[19] = test system: DLD-1; experiment: Induction of apoptosis in human DLD1 cells after 48 hrs by Annexin V-FITC/propidium iodide staining-based flow cytometric method; format: functional, cell-based; method in brief: as §3
[20] = test system: MDA-MB-231; experiment: Antiproliferative activity against human MDA-MB-231 cells after 48 hrs by MTT assay; format: functional, cell-based; settings: MDA-MB-231, 48 h; method in brief: as §1
[21] = test system: DLD-1; experiment: Induction of apoptosis in human DLD1 cells assessed as late apoptotic cells at 10 uM after 48 hrs by Annexin V-FITC/propidium iodide staining-based flow cytometric method relative to control; format: functional; method in brief: as §3
[22] = test system: DNA; experiment: Binding affinity to Escherichia coli pUC18 DNA assessed as protection against DNase1-mediated cleavage at 250 to 700 uM preincubated for 30 mins followed by DNase1 addition measured after 5 mins by 1% agarose gel based UV-transilluminator analysis; format: nucleic-acid assay; method in brief: as §2
[23] = test system: DLD-1; experiment: Induction of apoptosis in human DLD1 cells assessed as late apoptotic cells at 5 uM after 48 hrs by Annexin V-FITC/propidium iodide staining-based flow cytometric method relative to control; format: functional; method in brief: as §3
[24] = test system: HeLa; experiment: Antiproliferative activity against human HeLa cells after 48 hrs by MTT assay; format: functional, cell-based; method in brief: as §1
[25] = test system: DLD-1; experiment: Induction of apoptosis in human DLD1 cells assessed as early apoptotic cells at 10 uM after 48 hrs by Annexin V-FITC/propidium iodide staining-based flow cytometric method relative to control; format: functional; method in brief: as §3
[26] = test system: HepG2; experiment: Antiproliferative activity against human HepG2 cells after 48 hrs by MTT assay; format: functional, cell-based; settings: HepG2, 48 h; method in brief: as §1

Structure (SMILES) | inhibition [2] | Activity [1] | Activity [3] | Activity [4] | Activity [5] | Activity [6] | other results
Cc1[nH]c2ccccc2c1C1C(C#N)=C(N)Oc2c(C(C)C)cc(/C=C/C(=O)c3cccs3)cc21 (stereo unspecified) | < 20% | Active | Active | Active | Active | Active | –
CC1(C)S[C@@H]2[C@H](NC(=O)[C@H](N)c3ccccc3)C(=O)N2[C@H]1C(=O)O | – | – | – | – | – | – | Activity [7]: inactive
COc1ccc(C(=O)/C=C/c2cc3c(c(C(C)(C)C)c2)OC(N)=C(C#N)C3c2c(C)[nH]c3ccccc23)cc1 (stereo unspecified) | < 20% | – | – | – | – | – | –

Further lines, with some results ahead:

inhibition [2] | Structure (SMILES) | Activity [1] | Activity [3] | Activity [4] | Activity [5] | Activity [6] | other results
< 20% | COc1ccc2[nH]c(C)c(C3C(C#N)=C(N)Oc4c(C(C)C)cc(/C=C/C(=O)c5cccs5)cc43)c2c1 (stereo unspecified) | Active | Active | Active | Active | Active | –
69.4% | Cc1[nH]c2ccccc2c1C1C(C#N)=C(N)Oc2c1cc(/C=C/C(=O)c1cccs1)cc2C(C)(C)C (stereo unspecified) | Active | Active | Active | Active | Active | inhibition [8]: Dose-dependent effect; inhibition [9]: Dose-dependent effect; pIC50 [10]: 5.24; Activity [11]: Active; inhibition [12]: inactive; Activity [13]: Active; pIC50 [14]: 4.91; inhibition [15]: inactive; Activity [16]: 17.38%; pIC50 [17]: 5.33; inhibition [18]: Dose-dependent effect; Activity [19]: Dose-dependent effect; pIC50 [20]: 5.22; Activity [21]: 50.96%; Activity [22]: inactive; Activity [23]: 14.85%; pIC50 [24]: 5.19; Activity [25]: 26.53%; pIC50 [26]: 5.19
< 20% | COc1cc(C(=O)/C=C/c2cc3c(c(C(C)(C)C)c2)OC(N)=C(C#N)C3c2c(C)[nH]c3ccccc23)cc(OC)c1OC (stereo unspecified) | – | – | – | – | – | –
< 20% | CCC(C)c1cc(/C=C/C(=O)c2cc(OC)c(OC)c(OC)c2)cc2c1OC(N)=C(C#N)C2c1c(C)[nH]c2ccccc12 (stereo unspecified) | – | – | – | – | – | –
